# Assay results as given in ChEMBL document CHEMBL1221337, “The unsaturated acyclic nucleoside analogues bearing a sterically constrained (Z)-4'-benzamido-2'-butenyl moiety: Synthesis, X-ray crystal structure study, cytostatic and antiviral activity evaluations” (Bioorg Med Chem, 2010).
# Activity calls are given as the source filed them. The calls are words filed in the database; no cut-off is given here.
# System: Coxsackievirus B4
# Test: Antiviral activity against Coxsackievirus B4 infected in Vero cells assessed as inhibition of virus-induced cytopathicity
# Type: functional, organism-based
# Conditions: not given
# Summary of the method: (§1)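 Confluent cell monolayers in 96-well plates were inoculated with 100 CCID50 of virus. After 1 h adsorption, residual virus was removed. Cultures were then incubated with test compound at varying concentrations (200, 40, 8... µM). Viral cytopathicity was scored once it reached completion in untreated infected controls. Host cells: HEL for HSV-1 KOS and HSV-2 G; Vero for the Vero lines; HeLa for the HeLa lines.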
row,SMILES,inhibition
1,Cc1cn(C/C=C\CNC(=O)c2ccc(F)cc2)c(=O)[nH]c1=O,inactive
2,O=C(NC/C=C\Cn1cc(C(F)(F)F)c(=O)[nH]c1=O)c1ccccc1,inactive

# System: MIA PaCa-2
# Test: Cytotoxicity against human MIAPaCa2 cells after 72 hrs by MTT assay
# Type: functional, cell-based
# Conditions: MIA PaCa-2, 72 h
# Summary of the method: (§2)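 Adherent cells were plated at 3000–6000 cells/well on day 0, according to doubling time. Compound was added as five 10-fold dilutions (1 × 10⁻⁸–1 × 10⁻⁴ M), with DMSO ≤0.1%, and incubated 72 h. Read-out was MTT absorbance converted to percentage growth versus untreated wells on the same plate. IC50 was obtained by linear regression between bracketing concentrations; the highest concentration was reported as ">" if not reached. Quadruplicates, three experiments.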
row,SMILES,IC50
1,Cc1cn(C/C=C\CNC(=O)c2ccc(F)cc2)c(=O)[nH]c1=O,> 100 µM
2,O=C(NC/C=C\Cn1cc(C(F)(F)F)c(=O)[nH]c1=O)c1ccccc1,> 100 µM

# System: Vesicular stomatitis virus
# Test: Antiviral activity against Vesicular stomatitis virus infected in HEL cells assessed as inhibition of virus-induced cytopathicity
# Type: functional, organism-based
# Conditions: not given
row,SMILES,inhibition
1,Cc1cn(C/C=C\CNC(=O)c2ccc(F)cc2)c(=O)[nH]c1=O,inactive
2,O=C(NC/C=C\Cn1cc(C(F)(F)F)c(=O)[nH]c1=O)c1ccccc1,inactive

# System: MDCK
# Test: Cytotoxicity against MDCK cells assessed as cell viability after 3 days by coulter counting
# Type: cell-based, Canis lupus familiaris
# Conditions: dog, 72 h
row,SMILES,Activity
1,Cc1cn(C/C=C\CNC(=O)c2ccc(F)cc2)c(=O)[nH]c1=O,Non-toxic
2,O=C(NC/C=C\Cn1cc(C(F)(F)F)c(=O)[nH]c1=O)c1ccccc1,Non-toxic

# System: Human alphaherpesvirus 1
# Test: Antiviral activity against HSV1 KOS infected in HEL cells assessed as inhibition of virus-induced cytopathicity
# Type: functional, organism-based
# Conditions: not given
# Summary of the method: as §1
row,SMILES,inhibition
1,Cc1cn(C/C=C\CNC(=O)c2ccc(F)cc2)c(=O)[nH]c1=O,inactive
2,O=C(NC/C=C\Cn1cc(C(F)(F)F)c(=O)[nH]c1=O)c1ccccc1,inactive

# System: Human alphaherpesvirus 2
# Test: Antiviral activity against HSV2 G infected in HEL cells assessed as inhibition of virus-induced cytopathicity
# Type: functional, organism-based
# Conditions: strain G
# Summary of the method: as §1
row,SMILES,inhibition
1,Cc1cn(C/C=C\CNC(=O)c2ccc(F)cc2)c(=O)[nH]c1=O,inactive
2,O=C(NC/C=C\Cn1cc(C(F)(F)F)c(=O)[nH]c1=O)c1ccccc1,inactive

# System: HEL
# Test: Cytotoxicity against HEL cells assessed as cell viability after 3 days by coulter counting
# Type: cell-based
# Conditions: human, 72 h
# Summary of the method: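 HEL cells were seeded at 5 × 10³ cells/well and allowed to proliferate 24 h. Medium with test compound at different concentrations was then added, and cells were incubated 3 days at 37 °C. Cell number was counted by Coulter counter. CC50 (50% reduction in cell number versus untreated controls) was read from plots of cell number (% of control) against concentration.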
row,SMILES,Activity
1,Cc1cn(C/C=C\CNC(=O)c2ccc(F)cc2)c(=O)[nH]c1=O,Non-toxic
2,O=C(NC/C=C\Cn1cc(C(F)(F)F)c(=O)[nH]c1=O)c1ccccc1,Non-toxic

# System: not listed separately
# Test: Cytotoxicity against human WI38 cells after 72 hrs by MTT assay
# Type: cell-based
# Conditions: WI-38, 72 h
# Summary of the method: as §2
row,SMILES,IC50
1,Cc1cn(C/C=C\CNC(=O)c2ccc(F)cc2)c(=O)[nH]c1=O,0.1 µM
2,O=C(NC/C=C\Cn1cc(C(F)(F)F)c(=O)[nH]c1=O)c1ccccc1,> 100 µM

# System: Vero
# Test: Cytotoxicity against african green monkey Vero cells assessed as cell viability after 3 days by coulter counting
# Type: cell-based
# Conditions: chlorocebus sabaeus, 72 h
row,SMILES,Activity
1,Cc1cn(C/C=C\CNC(=O)c2ccc(F)cc2)c(=O)[nH]c1=O,Non-toxic
2,O=C(NC/C=C\Cn1cc(C(F)(F)F)c(=O)[nH]c1=O)c1ccccc1,Non-toxic

# System: Sindbis virus
# Test: Antiviral activity against Sindbis virus infected in Vero cells assessed as inhibition of virus-induced cytopathicity
# Type: functional, organism-based
# Conditions: not given
# Summary of the method: as §1
row,SMILES,inhibition
1,Cc1cn(C/C=C\CNC(=O)c2ccc(F)cc2)c(=O)[nH]c1=O,inactive
2,O=C(NC/C=C\Cn1cc(C(F)(F)F)c(=O)[nH]c1=O)c1ccccc1,inactive

# System: Mammalian orthoreovirus 1
# Test: Antiviral activity against Reovirus 1 infected in Vero cells assessed as inhibition of virus-induced cytopathicity
# Type: functional, organism-based
# Conditions: not given
# Summary of the method: as §1
row,SMILES,inhibition
1,Cc1cn(C/C=C\CNC(=O)c2ccc(F)cc2)c(=O)[nH]c1=O,inactive
2,O=C(NC/C=C\Cn1cc(C(F)(F)F)c(=O)[nH]c1=O)c1ccccc1,inactive

# System: Respiratory syncytial virus
# Test: Antiviral activity against Respiratory syncytial virus infected in human HeLa cells assessed as inhibition of virus-induced cytopathicity
# Type: functional, organism-based
# Conditions: not given
# Summary of the method: as §1
row,SMILES,inhibition
1,Cc1cn(C/C=C\CNC(=O)c2ccc(F)cc2)c(=O)[nH]c1=O,inactive
2,O=C(NC/C=C\Cn1cc(C(F)(F)F)c(=O)[nH]c1=O)c1ccccc1,inactive

# System: SK-BR-3
# Test: Cytotoxicity against human SK-BR-3 cells after 72 hrs by MTT assay
# Type: functional, cell-based
# Conditions: SK-BR-3, 72 h
# Summary of the method: as §2
row,SMILES,IC50
1,Cc1cn(C/C=C\CNC(=O)c2ccc(F)cc2)c(=O)[nH]c1=O,> 100 µM
2,O=C(NC/C=C\Cn1cc(C(F)(F)F)c(=O)[nH]c1=O)c1ccccc1,> 100 µM

# System: HeLa
# Test: Cytotoxicity against human HeLa cells assessed as cell viability after 3 days by coulter counting
# Type: cell-based
# Conditions: 72 h
row,SMILES,Activity
1,Cc1cn(C/C=C\CNC(=O)c2ccc(F)cc2)c(=O)[nH]c1=O,Non-toxic
2,O=C(NC/C=C\Cn1cc(C(F)(F)F)c(=O)[nH]c1=O)c1ccccc1,Non-toxic

# System: Human respirovirus 3
# Test: Antiviral activity against Parainfluenza 3 infected in Vero cells assessed as inhibition of virus-induced cytopathicity
# Type: functional, organism-based
# Conditions: not given
# Summary of the method: as §1
row,SMILES,inhibition
1,Cc1cn(C/C=C\CNC(=O)c2ccc(F)cc2)c(=O)[nH]c1=O,inactive
2,O=C(NC/C=C\Cn1cc(C(F)(F)F)c(=O)[nH]c1=O)c1ccccc1,inactive

# System: HeLa
# Test: Cytotoxicity against human HeLa cells after 72 hrs by MTT assay
# Type: functional, cell-based
# Conditions: not given
# Summary of the method: as §2
row,SMILES,IC50
1,Cc1cn(C/C=C\CNC(=O)c2ccc(F)cc2)c(=O)[nH]c1=O,> 100 µM
2,O=C(NC/C=C\Cn1cc(C(F)(F)F)c(=O)[nH]c1=O)c1ccccc1,> 100 µM

# System: Coxsackievirus B4
# Test: Antiviral activity against Coxsackievirus B4 infected in human HeLa cells assessed as inhibition of virus-induced cytopathicity
# Type: functional, organism-based
# Conditions: not given
# Summary of the method: as §1
row,SMILES,inhibition
1,Cc1cn(C/C=C\CNC(=O)c2ccc(F)cc2)c(=O)[nH]c1=O,inactive
2,O=C(NC/C=C\Cn1cc(C(F)(F)F)c(=O)[nH]c1=O)c1ccccc1,inactive

# System: Vesicular stomatitis virus
# Test: Antiviral activity against Vesicular stomatitis virus infected in human HeLa cells assessed as inhibition of virus-induced cytopathicity
# Type: functional, organism-based
# Conditions: not given
# Summary of the method: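 Confluent HeLa cultures were infected with 100 CCID50 of virus. Unadsorbed virus was removed after 1 h, and compound was added at serial concentrations (200, 40, 8…). Viral cytopathic effect was read when untreated virus-infected control wells reached full cytopathicity.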
row,SMILES,inhibition
1,Cc1cn(C/C=C\CNC(=O)c2ccc(F)cc2)c(=O)[nH]c1=O,inactive
2,O=C(NC/C=C\Cn1cc(C(F)(F)F)c(=O)[nH]c1=O)c1ccccc1,inactive

# System: Influenza A virus
# Test: Antiviral activity against influenza A virus H1N1; H3N2 infected in MDCK cells assessed as inhibition of virus-induced cytopathicity
# Type: functional, organism-based
# Conditions: not given
# Summary of the method: (§3)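 MDCK cells, nearly confluent in microtiter plates, were infected with 100 CCID50 per well. After 1 h adsorption, the inoculum was washed off. Cells were incubated with graded compound concentrations (200, 40, 8…). Cytopathicity was recorded at completion in untreated infected controls.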
row,SMILES,inhibition
1,Cc1cn(C/C=C\CNC(=O)c2ccc(F)cc2)c(=O)[nH]c1=O,inactive
2,O=C(NC/C=C\Cn1cc(C(F)(F)F)c(=O)[nH]c1=O)c1ccccc1,inactive

# System: Vaccinia virus
# Test: Antiviral activity against Vaccinia virus infected in HEL cells assessed as inhibition of virus-induced cytopathicity
# Type: functional, organism-based
# Conditions: Orthopoxvirus vaccinia
row,SMILES,inhibition
1,Cc1cn(C/C=C\CNC(=O)c2ccc(F)cc2)c(=O)[nH]c1=O,inactive
2,O=C(NC/C=C\Cn1cc(C(F)(F)F)c(=O)[nH]c1=O)c1ccccc1,inactive

# System: Punta Toro virus
# Test: Antiviral activity against Punta Toro virus infected in Vero cells assessed as inhibition of virus-induced cytopathicity
# Type: functional, organism-based
# Conditions: not given
# Summary of the method: as §1
row,SMILES,inhibition
1,Cc1cn(C/C=C\CNC(=O)c2ccc(F)cc2)c(=O)[nH]c1=O,inactive
2,O=C(NC/C=C\Cn1cc(C(F)(F)F)c(=O)[nH]c1=O)c1ccccc1,inactive

# System: SW-620
# Test: Cytotoxicity against human SW620 cells after 72 hrs by MTT assay
# Type: functional, cell-based
# Conditions: SW-620, 72 h
# Summary of the method: as §2
row,SMILES,IC50
1,Cc1cn(C/C=C\CNC(=O)c2ccc(F)cc2)c(=O)[nH]c1=O,> 100 µM
2,O=C(NC/C=C\Cn1cc(C(F)(F)F)c(=O)[nH]c1=O)c1ccccc1,> 100 µM

# System: Influenza B virus
# Test: Antiviral activity against influenza B virus infected in MDCK cells assessed as inhibition of virus-induced cytopathicity
# Type: functional, organism-based
# Conditions: not given
# Summary of the method: as §3
row,SMILES,inhibition
1,Cc1cn(C/C=C\CNC(=O)c2ccc(F)cc2)c(=O)[nH]c1=O,inactive
2,O=C(NC/C=C\Cn1cc(C(F)(F)F)c(=O)[nH]c1=O)c1ccccc1,inactive

# System: HEp-2
# Test: Cytotoxicity against human Hep2 cells after 72 hrs by MTT assay
# Type: functional, cell-based
# Conditions: HEp-2, 72 h
# Summary of the method: as §2
row,SMILES,IC50
1,Cc1cn(C/C=C\CNC(=O)c2ccc(F)cc2)c(=O)[nH]c1=O,> 100 µM
2,O=C(NC/C=C\Cn1cc(C(F)(F)F)c(=O)[nH]c1=O)c1ccccc1,> 100 µM

# System: MCF7
# Test: Cytotoxicity against human MCF7 cells after 72 hrs by MTT assay
# Type: functional, cell-based
# Conditions: MCF7, 72 h
# Summary of the method: as §2
row,SMILES,IC50
1,Cc1cn(C/C=C\CNC(=O)c2ccc(F)cc2)c(=O)[nH]c1=O,24.1 µM
2,O=C(NC/C=C\Cn1cc(C(F)(F)F)c(=O)[nH]c1=O)c1ccccc1,> 100 µM
